According to ChEMBL document CHEMBL1124106, “Synthesis of diethylenetriaminepentaacetic acid conjugated inulin and utility for cellular uptake of liposomes” (J Med Chem, 1988):
Where “and” joins values, the source holds several entries; their conditions need not be identical. Equal entries are not always repeated.

Assays:
Mus musculus [1] = test: Biodistribution in mice intestine, after 1 hr of intravenous administration of 1-2 ug of compound (entrapped in bovine brain sphingomyelin/ cholesterol multilamellar vehicles); assay type: ADME, organism-based; conditions: in vivo
How it was run: (§1)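 BALB/c mice (about 25 g), 3–5 per group, given 50–100 μL tail-vein injection of 111In-labeled conjugate entrapped in SM/CH (2:1 mol/mol) multilamellar vesicles, approx. 100 000 cpm; dose 1–2 μg phospholipid/g body weight. Killed by cervical dislocation at set times; blood, cumulative excretion and rinsed, blotted, weighed tissues γ-counted, blood background subtracted. Result is % injected dose ± SD.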

Mus musculus [2] = test: Biodistribution in mice intestine, after 48 hr of intravenous administration of 1-2 ug of compound (entrapped in bovine brain sphingomyelin/ cholesterol multilamellar vehicles); assay type: ADME, organism-based; conditions: in vivo; how it was run: as §1
Mus musculus [3] = test: Biodistribution in mice kidneys, after 12 hr of intravenous administration of 1-2 ug of compound (entrapped in bovine brain sphingomyelin/ cholesterol multilamellar vehicles); assay type: ADME, organism-based, Kidney; conditions: in vivo; how it was run: as §1
Mus musculus [4] = test: Biodistribution in mice kidneys, after 48 hr of intravenous administration of 1-2 ug of compound (entrapped in bovine brain sphingomyelin/ cholesterol multilamellar vehicles); assay type: ADME, organism-based, Kidney; conditions: in vivo; how it was run: as §1
Mus musculus [5] = test: Biodistribution in mice leg muscle, after 12 hr of intravenous administration of 1-2 ug of compound (entrapped in bovine brain sphingomyelin/ cholesterol multilamellar vehicles); assay type: ADME, organism-based, Muscle tissue; conditions: in vivo; how it was run: as §1
Mus musculus [6] = test: Biodistribution in mice leg muscle, after 24 hr of intravenous administration of 1-2 ug of compound (entrapped in bovine brain sphingomyelin/ cholesterol multilamellar vehicles); assay type: ADME, organism-based, Muscle tissue; conditions: in vivo; how it was run: as §1
Mus musculus [7] = test: Biodistribution in mice liver, after 12 hr of intravenous administration of 1-2 ug of compound (entrapped in bovine brain sphingomyelin/ cholesterol multilamellar vehicles); assay type: ADME, organism-based; conditions: in vivo; how it was run: as §1
Mus musculus [8] = test: Biodistribution in mice liver, after 1 hr of intravenous administration of 1-2 ug of compound (entrapped in bovine brain sphingomyelin/ cholesterol multilamellar vehicles); assay type: ADME, organism-based; conditions: in vivo; how it was run: as §1
Mus musculus [9] = test: Biodistribution in mice liver, after 48 hr of intravenous administration of 1-2 ug ofcompound (entrapped in bovine brain sphingomyelin/ cholesterol multilamellar vehicles); assay type: ADME, organism-based; conditions: in vivo; how it was run: as §1
Mus musculus [10] = test: Biodistribution in mice lung, after 24 hr of intravenous administration of 1-2 ug of compound (entrapped in bovine brain sphingomyelin/ cholesterol multilamellar vehicles); assay type: ADME, organism-based; conditions: in vivo; how it was run: as §1
Mus musculus [11] = test: Biodistribution in mice skin, after 12 hr of intravenous administration of 1-2 ug of compound (entrapped in bovine brain sphingomyelin/ cholesterol multilamellar vehicles); assay type: ADME, organism-based, Zone of skin; conditions: in vivo; how it was run: as §1
Mus musculus [12] = test: Biodistribution in mice fat, after 48 hr of intravenous administration of 1-2 ug of compound (entrapped in bovine brain sphingomyelin/ cholesterol multilamellar vehicles); assay type: ADME, organism-based; conditions: in vivo; how it was run: as §1
Mus musculus [13] = test: Biodistribution in mice heart, after 1 hr of intravenous administration of 1-2 ug of compound (entrapped in bovine brain sphingomyelin/ cholesterol multilamellar vehicles); assay type: ADME, organism-based; conditions: in vivo; how it was run: as §1
[14] = Biodistribution in mice excretion, after 24 hr of intravenous administration of 1-2 ug of ofcompound (entrapped in bovine brain sphingomyelin/ cholesterol multilamellar vehicles); assay type: ADME, organism-based; conditions: mouse, excretion (excreta, not specified further), read-out: ID; how it was run: as §1
Mus musculus [15] = test: Biodistribution in mice heart, after 24 hr of intravenous administration of 1-2 ug of compound (entrapped in bovine brain sphingomyelin/ cholesterol multilamellar vehicles); assay type: ADME, organism-based; conditions: in vivo; how it was run: as §1
Mus musculus [16] = test: Biodistribution of compound in mice carcass after 0.17 hr of intravenous injection; assay type: ADME, organism-based; conditions: in vivo
How it was run: (§2)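 BALB/c mice (about 25 g), n = 4. Free ¹¹¹In- or ⁶⁷Ga-labeled compound (50–100 μL, about 100 000 cpm) was injected into a tail vein. Mice were held in separate cages and killed by cervical dislocation, with blood and cumulative excreta collected. Tissues were rinsed, blotted, weighed and γ-counted, with blood background subtracted (blood volume 8.0%). Values are % injected dose ± SD.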

Mus musculus [17] = test: Biodistribution of compound in mice carcass after 21 hr of intravenous injection; assay type: ADME, organism-based; conditions: in vivo; how it was run: as §2
[18] = (§3) Biodistribution of compound in mice excretion after 0.17 hr of intravenous injection; assay type: ADME, organism-based; conditions: mouse, excretion (excreta, not specified further), read-out: ID; how it was run: as §2
Mus musculus [19] = test: as §3; assay type: ADME, organism-based; conditions: in vivo, 0.17 h; how it was run: as §2
[20] = (§4) Biodistribution of compound in mice excretion after 21 hr of intravenous injection; assay type: ADME, organism-based; conditions: mouse, excretion (excreta, not specified further), read-out: ID; how it was run: as §2
Mus musculus [21] = test: as §4; assay type: ADME, organism-based; conditions: in vivo, 21 h; how it was run: as §2
Mus musculus [22] = test: Biodistribution of compound in mice kidneys after 1 hr of intravenous injection; assay type: ADME, organism-based, Kidney; conditions: in vivo; how it was run: as §2
Mus musculus [23] = test: Biodistribution of compound in mice kidneys after 21 hr of intravenous injection; assay type: ADME, organism-based, Kidney; conditions: in vivo; how it was run: as §2
Mus musculus [24] = test: Biodistribution of compound in mice leg muscle after 0.17 hr of intravenous injection; assay type: ADME, organism-based, Muscle tissue; conditions: in vivo; how it was run: as §2
Mus musculus [25] = test: Biodistribution in mice skin, after 48 hr of intravenous administration of 1-2 ug ofcompound (entrapped in bovine brain sphingomyelin/ cholesterol multilamellar vehicles); assay type: ADME, organism-based, Zone of skin; conditions: in vivo; how it was run: as §1
Mus musculus [26] = test: Biodistribution in mice spleen, after 24 hr of intravenous administration of 1-2 ug of compound (entrapped in bovine brain sphingomyelin/ cholesterol multilamellar vehicles); assay type: ADME, organism-based; conditions: in vivo; how it was run: as §1
Mus musculus [27] = test: Biodistribution in mice brain, after 12 hr of intravenous administration of 1-2 ug of compound (entrapped in bovine brain sphingomyelin/ cholesterol multilamellar vehicles); assay type: ADME, organism-based; conditions: in vivo; how it was run: as §1
Mus musculus [28] = test: Biodistribution in mice brain, after 1 hr of intravenous administrating 1-2 ug of compound (entrapped in bovine brain sphingomyelin/ cholesterol multilamellar vehicles); assay type: ADME, organism-based; conditions: in vivo; how it was run: as §1
Mus musculus [29] = test: Biodistribution in mice brain, after 24 hr of intravenous administration of 1-2 ug of compound (entrapped in bovine brain sphingomyelin/ cholesterol multilamellar vehicles); assay type: ADME, organism-based; conditions: in vivo; how it was run: as §1
Mus musculus [30] = test: Biodistribution in mice tail, after 12 hr of intravenous administration of 1-2 ug of compound (entrapped in bovine brain sphingomyelin/ cholesterol multilamellar vehicles); assay type: ADME, organism-based; conditions: in vivo
How it was run: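 BALB/c mice (about 25 g), groups of 2–5. Compound ¹¹¹In-loaded into SM/CH (2:1, mol/mol) multilamellar vesicles, given as a single tail-vein injection. Lipid dose was 1–2 μg phospholipid/g body weight, in 50–100 μL carrying about 100 000 cpm. Mice were killed by cervical dislocation. Organs were rinsed, blotted, weighed and γ-counted, with blood background subtracted. Values are % injected dose ± SD.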

Mus musculus [31] = test: Biodistribution of compound in mice leg muscle after 21 hr of intravenous injection; assay type: ADME, organism-based, Muscle tissue; conditions: in vivo; how it was run: as §2
Mus musculus [32] = test: Biodistribution of compound in mice liver after 0.17 hr of intravenous injection; assay type: ADME, organism-based; conditions: in vivo; how it was run: as §2
Mus musculus [33] = test: Biodistribution of compound in mice liver after 1 hr of intravenous injection; assay type: ADME, organism-based; conditions: in vivo; how it was run: as §2
Mus musculus [34] = test: Biodistribution of compound in mice skin after 1 hr of intravenous injection; assay type: ADME, organism-based, Zone of skin; conditions: in vivo; how it was run: as §2
Mus musculus [35] = test: Biodistribution of compound in mice spleen after 0.17 hr of intravenous injection; assay type: ADME, organism-based; conditions: in vivo; how it was run: as §2
Mus musculus [36] = test: Biodistribution of compound in mice spleen after 1 hr of intravenous injection; assay type: ADME, organism-based; conditions: in vivo; how it was run: as §2
Mus musculus [37] = test: Biodistribution of compound in mice spleen after 21 hr of intravenous injection; assay type: ADME, organism-based; conditions: in vivo; how it was run: as §2
Mus musculus [38] = test: Biodistribution of compound in mice tail after 21 hr of intravenous injection; assay type: ADME, organism-based; conditions: in vivo; how it was run: as §2
Mus musculus [39] = test: Biodistribution in mice blood, after 12 hr of intravenous administration of 1-2 ug of compound (entrapped in bovine brain sphingomyelin/ cholesterol multilamellar vehicles); assay type: ADME, organism-based; conditions: in vivo; how it was run: as §1
[40] = Biodistribution in mice excretion, after 12 hr of intravenous administration of 1-2 ug of compound (entrapped in bovine brain sphingomyelin/ cholesterol multilamellar vehicles); assay type: ADME, organism-based; conditions: mouse, excretion (excreta, not specified further), read-out: ID; how it was run: as §1

An ID (Mus musculus [1]) of 0.7%, an ID (Mus musculus [2]) of 0.6% and an ID (Mus musculus [3]) of 0.4% were found for `NCCNC(=O)CN(CCN(CCN(CC(=O)O)CC(=O)O)CC(=O)O)CC(=O)O` in this work. It also gave an ID (Mus musculus [4]) of 0.4%, an ID (Mus musculus [5]) of 0.4% and an ID (Mus musculus [6]) of 0.2%. For the same compound, the ID (Mus musculus [7]) was 73.6%, the ID (Mus musculus [8]) was 55.1% and the ID (Mus musculus [9]) was 62.4%. It also gave an ID (Mus musculus [10]) of 0.4%, an ID (Mus musculus [11]) of 1.1% and an ID (Mus musculus [12]) of 0.1%. The ID (Mus musculus [13]) was 0%, the dose excreted at 24 h [14] was 0% and the ID (Mus musculus [15]) was 0%. For the same compound, the ID (Mus musculus [16]) was 14.2% and 19.3%, the ID (Mus musculus [17]) was 0.8% and 3% and the dose excreted at 0.17 h [18] was 3.6%. The ID (Mus musculus [19]) was 3.2%, the dose excreted at 21 h [20] was 77.1% and the ID (Mus musculus [21]) was 69.5%. The ID (Mus musculus [22]) was 1.9% and 1.7%, the ID (Mus musculus [23]) was 0.8% and 0.9% and the ID (Mus musculus [24]) was 3.2% and 3.1%. It also gave an ID (Mus musculus [25]) of 2.8%, an ID (Mus musculus [26]) of 1.9% and an ID (Mus musculus [27]) of 0%. It also gave an ID (Mus musculus [28]) of 0%, an ID (Mus musculus [29]) of 0.2% and an ID (Mus musculus [30]) of 2.7%. The ID (Mus musculus [31]) was 0.2% and 0.3%, the ID (Mus musculus [32]) was 0.6% and 1.3% and the ID (Mus musculus [33]) was 0.3% and 1.4%. The ID (Mus musculus [34]) was 5.8% and 7.7%, the ID (Mus musculus [35]) was 0.2% and 0.1% and the ID (Mus musculus [36]) was 0.1% and 0%. For the same compound, the ID (Mus musculus [37]) was 0.1%, the ID (Mus musculus [38]) was 2.1% and 2.3% and the ID (Mus musculus [39]) was 0.5%. It also gave a dose excreted at 12 h [40] of 0%.
